Assay results pooled from the literature.
Lines come from different studies, so protocols differ.
JAK3: Tyrosine-protein kinase JAK3 (JAK3, Homo sapiens, UniProt P52333)
JAK3 JH1: Tyrosine-protein kinase JAK3, JH1 (JAK3, Homo sapiens, UniProt P52333)

CN1CC(Oc2cnc(C#N)cc2-c2ccn3nc(NC(=O)C4CC4)cc3c2)C1  inhibition (JAK3; enzyme activity; inhibitor; 1 µM): 15%
N#CCCc1ccc2c(c1)-c1[nH]c3ccc([N+](=O)[O-])cc3c1CC(=O)N2  remaining signal (JAK3; cell-free assay; 0.5 µM): 101%
O=C(NC[C@@H]1[C@H]2CN(C(=O)OCc3cc(C(F)(F)F)cc(C(F)(F)F)c3)C[C@@H]12)c1ccc2[nH]nnc2c1  remaining binding (JAK3 JH1; cell-free assay; competition with immobilised ligand; 1 µM): 69%
Cc1sc(C(=O)NC2COC2)cc1-n1cc(NC(=O)Nc2c(F)cccc2Cl)cn1  remaining activity (JAK3; enzyme activity; inhibitor; 10 µM): 96.7%
Cc1cnc(NC2CCOCC2)nc1-n1cnc(C(=O)NC(CN)c2cc(F)cc(Cl)c2)c1 (stereo not shown)  remaining activity (JAK3; enzyme activity; inhibitor; radiometric; 1 µM): 118%
N[C@H]1CCN(c2nccc(-c3cnn4ncccc34)n2)C1  remaining signal (JAK3 JH1; cell-free assay; 1 µM): 86%
O=C(CSc1nc2nccnc2c(=O)n1CCc1ccccc1)Nc1nccs1  inhibition (JAK3; enzyme activity; inhibitor; 10 µM): -2%
CNCc1ccccc1-c1csc([C@H](C)Nc2nc(C)nc3cc(OC)c(OC)cc23)c1  remaining binding (JAK3 JH1; cell-free assay; competition with immobilised ligand; 1 µM): 99%
CC(C)(C)c1nc2c(s1)c1nc(N)ncc1c1ccc(NS(=O)(=O)c3c(F)cccc3F)c(F)c12  remaining activity (JAK3; enzyme activity; inhibitor; radiometric; 1 µM): 100%
NS(=O)(=O)c1cc(NC(=O)Cc2ccccc2)ccc1Oc1cccc(Cl)c1  remaining binding (JAK3 JH1; cell-free assay; competition with immobilised ligand; 1 µM): 96%
C[C@@H]1CCN(c2nccc(-c3cnn4ncccc34)n2)C1  remaining signal (JAK3 JH1; cell-free assay; 1 µM): 80%
CCN(CC)CCNC(=O)c1c(C)[nH]c(/C=C2\C(=O)Nc3ccc(F)cc32)c1C  inhibition (JAK3; enzyme activity; inhibitor; 0.3 µM): 7%
CCS(=O)(=O)c1cc2cc(C[C@](O)(CC(C)(C)c3ccc(F)cc3C(N)=O)C(F)(F)F)[nH]c2cn1  remaining binding (JAK3 JH1; cell-free assay; competition with immobilised ligand; 1 µM): 72%
C=CC(=O)Nc1cc(Nc2nccc(Nc3cc(Cl)c(F)cc3C(C)(C)O)n2)c(OC)cc1N1CC[C@@H](N(C)C)C1  inhibition (JAK3; enzyme activity; inhibitor; 1 µM): 24%
COc1cc(Cl)c(C(=O)N[C@@H](CN[C@H]2CC[C@@H](N)CC2)Cc2ccc(C#N)cc2)cc1-c1ccc(CN[C@H](C)c2ccc(C)cc2)o1  remaining activity (JAK3; enzyme activity; inhibitor; 1 µM): 101%
O=C(O)[C@@H]1[C@@H](Cn2nnc3ccccc3c2=O)CC[C@H]1C(=O)c1ccc(OCCC2CCOCC2)cc1  remaining binding (JAK3 JH1; cell-free assay; competition with immobilised ligand; 1 µM): 95%
COc1cc2ncnc(Nc3ccc(F)c(Cl)c3)c2cc1OCCCN1CCOCC1  remaining signal (JAK3; cell-free assay; 0.5 µM): 96.6%
CCOC(=O)c1cc2cc(-c3cc(C(=O)NCc4ccc(C(=O)O)cc4)nn3C)ccc2[nH]1  remaining binding (JAK3 JH1; cell-free assay; competition with immobilised ligand; 0.1 µM): 82%
Cc1ccc(Nc2nccc(N(C)c3ccc4c(C)n(C)nc4c3)n2)cc1S(N)(=O)=O  inhibition (JAK3; enzyme activity; inhibitor; 0.3 µM): 11%
